# Source: ChEMBL document CHEMBL3272327, “Hypocholesterolemic activity of 1,3-bis(substituted phenoxy)-2-propanones” (J Med Chem, 1976)
# Legend:
# Rattus norvegicus [1] = test: Hypocholesterolemic activity in Sprague-Dawley rat assessed as serum cholesterol level at 10 mg/kg/day, po administered via intubation measured on day 10 by Liebermann-Burchard reaction (reference value: 100%); format: functional
# Rattus norvegicus [2] = test: Hypocholesterolemic activity in Sprague-Dawley rat assessed as serum cholesterol level at 10 mg/kg/day, po administered via intubation measured on day 16 by Liebermann-Burchard reaction (reference value: 100%); format: functional
# Rattus norvegicus [3] = test: Hypocholesterolemic activity in Sprague-Dawley rat assessed as serum cholesterol level at 10 mg/kg/day, po administered via intubation measured on day 4 by Liebermann-Burchard reaction (reference value: 100%); format: functional
# Rattus norvegicus [4] = test: Effect on testes weight in rat at 10 mg/kg/day administered for 16 days measured 24 hrs after last drug dosage relative to total body weight (reference value: 1.10 +/- 0.17%); format: ADME, organism-based, Testis; details: in vivo
# Rattus norvegicus [5] = test: Effect on liver weight in rat at 10 mg/kg/day administered for 16 days measured 24 hrs after last drug dosage relative to total body weight (reference value: 4.54 +/- 0.29%); format: ADME, organism-based; details: in vivo
# Rattus norvegicus [6] = test: Effect on epididymis and vas deferens weight in rat at 10 mg/kg/day administered for 16 days measured 24 hrs after last drug dosage relative to total body weight (reference value: 0.24 +/- 0.07%); format: ADME, organism-based; details: in vivo
# Rattus norvegicus [7] = test: Effect on kidney weight in rat at 10 mg/kg/day administered for 16 days measured 24 hrs after last drug dosage relative to total body weight (reference value: 0.96 +/- 0.08%); format: ADME, organism-based; details: in vivo
# Rattus norvegicus [8] = test: Effect on vesicular gland weight in rat at 10 mg/kg/day administered for 16 days measured 24 hrs after last drug dosage relative to total body weight (reference value: 0.11 +/- 0.04%); format: ADME, organism-based; details: in vivo
# [9] = Solubility of the compound in 1% CMC; format: physicochemical
# Rattus norvegicus [10] = test: Uterotrophic activity in ovariectomized Sprague-Dawley rat assessed as uterine weight administered for 3 days (reference value: 100 +/- 27%); format: organism-based, Uterus; details: in vivo, 72 h
# [11] = Toxicity in ip dosed CF1 mouse assessed as animal death; format: organism-based; details: in vivo
# Procedure, shortened: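 Male CF1 mice given active propanones ip over 10 mg to 6 g/kg where solubility allowed; deaths recorded to estimate LD50.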
# Rattus norvegicus [12] = test: Effect on heart weight in rat at 10 mg/kg/day administered for 16 days measured 24 hrs after last drug dosage relative to total body weight (reference value: 0.43 +/- 0.10%); format: ADME, organism-based; details: in vivo
SMILES,Activity (Rattus norvegicus [1]) [%],Activity (Rattus norvegicus [2]) [%],Activity (Rattus norvegicus [3]) [%],Activity (Rattus norvegicus [4]) [%],Activity (Rattus norvegicus [5]) [%],Activity (Rattus norvegicus [6]) [%],Activity (Rattus norvegicus [7]) [%],Activity (Rattus norvegicus [8]) [%],solubility [9],Activity (Rattus norvegicus [10]) [%],LD50 [11] [mg/kg],Activity (Rattus norvegicus [12]) [%]
COc1ccccc1OCC(=O)COc1ccccc1OC,83,79,102,,,,,,,,,
CCC(=O)c1ccc(OCC(=O)CCl)cc1,89,90,79,,,,,,,,,
O=C(COc1ccccc1Cl)COc1ccccc1Cl,69,70,69,1.21,4.66,0.27,1.02,0.23,,,,
CC(C)(C)c1ccc(OCC(=O)COc2ccc(C(C)(C)C)cc2)cc1,95,83,87,,,,,,,,,
O=C(COc1ccccc1)COc1ccccc1,87,90,104,,,,,,,,,
Cc1ccc(/C=C/C(=O)/C=C/c2ccc(C)cc2)cc1,83,96,94,,,,,,,,,
O=C(COc1ccc(F)cc1)COc1ccc(F)cc1,87,82,88,,,,,,,,,
O=C(COCc1ccc(Cl)cc1)COCc1ccc(Cl)cc1,88,92,106,,,,,,,,,
O=C(COc1cccc(Cl)c1)COc1cccc(Cl)c1,91,84,97,,,,,,,,,
Cc1ccc(OCC(=O)COc2ccc(Cl)cc2)cc1,84,75,108,,,,,,,,,
Cc1ccc(CCC(=O)CCc2ccc(C)cc2)cc1,86,96,91,,,,,,,,,
Cc1cc(OCC(=O)COc2cc(C)c(Cl)c(C)c2)cc(C)c1Cl,70,61,78,0.91,4.66,0.27,1.02,0.1,Insoluble,83,> 6000,
COc1ccc(OCC(=O)COc2ccc(OC)cc2)cc1,51,60,76,1.22,4.73,0.22,1.04,0.11,,70,6000,0.54
CCc1ccc(OCC(=O)COc2ccc(CC)cc2)cc1,60,64,70,1.14,4.28,0.27,0.87,0.15,Insoluble,62,> 3000,
O=C(COc1ccc(I)cc1)COc1ccc(I)cc1,103,93,100,,,,,,,,,
CCOC(=O)C(C)(C)Oc1ccc(Cl)cc1 [CLOFIBRATE],98,106,111,,,,,,,,,
COc1ccc(OCC(=O)COc2ccc(Cl)cc2)cc1,88,84,102,,,,,,,,,
